TPT1 inh: C. albicans TPT1 enzyme inhibition. recombinant caTPT1, FP RNA substrate dephosphorylation. inhibition, % at 5 µM. 300,000 compounds, 0.81% hits. AID 1962;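 active = inhibition above the mean of all tested compounds plus 3 SD, set per screening campaign, cut at about 24% in these data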;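 also: plate controls were DMSO alone for no effect and ferristatin control at 100 nM for full effect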
CSN inh: blocks human CSN-mediated cullin deneddylation. 360,000 compounds, 0.38% hits. Q92905. inhibition, % at 12.5 µM. AID 651999. Purified CSN, SCF-Nedd8-OG deneddylation, fluorescence polarization;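 active = pattern-corrected inhibition above about 35%, with an unprinted fluorescence ratio check between 0.5 and 1.5, limit read from the data, passing the limit was not always enough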;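 also: 0% = enzyme with substrate and 100% = substrate without enzyme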
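Detection – fluorescence polarization · System – HEK293T-derived human Csn5 enzyme · Controls – substrate-only high control, full reaction low control · Timing – 90 min, room temperature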
Rpn11 block: inhibitors of human proteasome Rpn11 | inhibition, % at 20 µM | O00487 | human 26S proteasome, Ub4-pepOG fluorescence polarization; 20S core pre-blocked with epoxomicin | 360,000 compounds, 0.59% hits;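 active = inhibition at 20 µM, scaled to each plate's controls, above about 33%, limit read from the data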
Target sequence (O00487 whole entry, looked up): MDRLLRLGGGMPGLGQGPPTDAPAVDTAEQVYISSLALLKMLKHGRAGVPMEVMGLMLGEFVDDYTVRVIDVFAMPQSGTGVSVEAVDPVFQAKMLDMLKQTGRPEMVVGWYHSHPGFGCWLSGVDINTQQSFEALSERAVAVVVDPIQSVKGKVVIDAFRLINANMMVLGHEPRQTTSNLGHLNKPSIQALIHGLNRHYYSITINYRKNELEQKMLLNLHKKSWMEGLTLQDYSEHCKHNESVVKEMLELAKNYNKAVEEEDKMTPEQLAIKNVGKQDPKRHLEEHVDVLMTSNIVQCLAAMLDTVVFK
HNF4A DNA FP: change in binding of human HNF4 alpha to DNA | P41235 | HNF4a-FITC DNA binding, fluorescence polarization, 1 h | activity change, % at 10 µM | 360,000 compounds, 0.3% hits; in the data active = activity change above about 30%, passing the limit was not always enough
SENP1 inh: SENP1 (human) catalytic domain inhibition. Q9P0U3. recombinant SENP1 catalytic domain, CyPet-SUMO1-YPet FRET cleavage. inhibition, % at 10 µM. 360,000 compounds, 0.21% hits. AID 624204;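 active = inhibition at least 30% at 10 µM, raw YFP signal under a set limit, fluorescence ratio 0.5 to 1.5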;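 also: 0% = enzyme with DMSO and 100% = no enzyme wells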
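System: Recombinant human SENP1 catalytic domain, His6-tagged | Incubation: Enzyme reaction for 50 min at room temperature, dark | Medium: Tris pH 8 with BME, BSA, NP40 and catalase | Also added: 25 nM SUMO1 FRET substrate | Compound: 10 µM single point, 0.5% DMSO | Measured by: FRET fluorescence in CFP and YFP emission channels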
ATG4B inh: blocks human ATG4B protease cleavage of LC3 substrate | Q9Y4P1 | ATG4B cleavage of LC3-PLA2, NBD-HPC fluorescence, 1 h | inhibition, % at 8.33 µM | 340,000 compounds, 0.51% hits; in the data active = inhibition above about 40%
An asterisk follows results filed as active. Sampled rows, rich in hits. Any-hit rate of the full collection: about 2%.

Screening CCCC[n+]1ccn(-c2nc3ccccc3nc2[N-]S(=O)(=O)c2ccc(Br)cc2)c1 returned TPT1 inh 0, CSN inh 41*, Rpn11 block 24, HNF4A DNA FP -4, SENP1 inh -62 and ATG4B inh 2.
For C#CCOCCOCCOCCNc1nc(N2CCOCC2)nc(N2CCN(C(=O)[C@H](CCCCN)n3cc(CCC(=O)O)nn3)CC2)n1 the results were CSN inh -3, Rpn11 block 6, HNF4A DNA FP 2, SENP1 inh 1 and ATG4B inh -7.
`COc1ccccc1Cc1c(C2CCCCC2)nc2ccc(Cl)cn12` gave CSN inh 60*, Rpn11 block 15, HNF4A DNA FP 17 and SENP1 inh -22.
`Cc1c(-n2cc(C(=O)c3cc(F)ccc3O)cc(C#N)c2=O)c(=O)n(-c2ccccc2)n1C` gave TPT1 inh 4, CSN inh 8, Rpn11 block 30, HNF4A DNA FP 15, SENP1 inh 45 and ATG4B inh -7.
Screening CC1=NN(c2ccccc2)C(=O)/C1=C\c1cn(-c2ccccc2)nc1C returned TPT1 inh 1, CSN inh 8, Rpn11 block 8, HNF4A DNA FP -4, SENP1 inh 3 and ATG4B inh 10.
Screening Oc1ccc(C[C@H]2CNC(=S)N2C[C@H]2CCCN2C[C@H](Cc2ccccc2)N2C[C@H](Cc3ccccc3)N(CC3CCCCC3)C2=S)cc1 returned CSN inh 2, HNF4A DNA FP -5 and SENP1 inh 1.
For Cc1cccc(Cc2nc3ccccc3[nH]2)c1 the results were CSN inh -1, Rpn11 block -4, HNF4A DNA FP 3, SENP1 inh 1 and ATG4B inh 1.
For CCOc1ccc(NS(=O)(=O)c2cccc(C(=O)NCC3(N(C)C)CCCCC3)c2)cc1 the results were CSN inh -5, Rpn11 block 2, HNF4A DNA FP -1, SENP1 inh 3 and ATG4B inh 9.
Screening CC(c1ccccc1)n1ccnc1CO (stereo not given) returned CSN inh -4, Rpn11 block 3, HNF4A DNA FP 0 and SENP1 inh -1.
Screening O=C1CCCC(=NNC(=O)c2cc3ccccc3cc2O)C1 returned CSN inh 72*, HNF4A DNA FP 129, SENP1 inh -26 and ATG4B inh -17.
For CN1CCC(N2CCN(C3CN(C4CCCC4)S(=O)(=O)C3)CC2)CC1 (stereo not given) the results were CSN inh 144*, Rpn11 block 0, HNF4A DNA FP 3 and SENP1 inh -2.
Screening COc1ccc(C(=O)/C(C#N)=N/Nc2ccccc2[N+](=O)[O-])cc1 returned TPT1 inh 5, CSN inh -11, Rpn11 block -7, HNF4A DNA FP 2, SENP1 inh 4 and ATG4B inh -6.
For COc1cc(/C=C2\CC(C(C)(C)C)C/C(=C\c3cc(OC)c(OC)c(OC)c3)C2=O)cc(OC)c1OC (stereo not given) the results were TPT1 inh 5, CSN inh 0, Rpn11 block 1, HNF4A DNA FP 0, SENP1 inh 37* and ATG4B inh 0.
Cn1c(=O)cc2c3c(c(N4CCCCC4)ccc31)C(=O)c1ccccc1-2 was read as TPT1 inh -44, CSN inh -75, Rpn11 block -118, HNF4A DNA FP -84, SENP1 inh 33* and ATG4B inh -1.
`Cc1cc2nc(-c3ccco3)c(Cc3cccc(Cl)c3)n2c(C)c1Br` gave CSN inh 36*, HNF4A DNA FP 6 and SENP1 inh -4.
Screening Cc1cccc(NS(=O)(=O)c2ccc(NC(=O)N3CCCCC3)cc2)c1 returned TPT1 inh -3, CSN inh 43*, Rpn11 block -10, HNF4A DNA FP 0, SENP1 inh 2 and ATG4B inh -7.
Cc1nc(SCC(=O)NCC2CCCO2)c2cc(-c3ccccc3)sc2n1 (stereo not given) was read as CSN inh -1, Rpn11 block 0, HNF4A DNA FP 8, SENP1 inh -9 and ATG4B inh -5.

Screening results as filed in PubChem.
